ANO1 activ – mouse TMEM16A channel activation, primary screen; 0.3% of 340,000 active; Q8BHY3; B-score at 10 µM; HEK293 TMEM16A/YFP-H148Q/I152L, iodide quench fluorescence; hits give low values; AID 623877;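 active = fluorescence-ratio B-score plate-corrected deviation score at least 3 library SD below zero, with starting fluorescence score within 5 deviations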;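 also: channel opened by trigger with iodide after compound preincubation; score built on the fluorescence ratio of max minus min over baseline; more negative score means more quench and so TMEM16A activation or potentiation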
MC4R antagonist – human MC4R antagonism in cAMP assay. inhibition, % at 6.5 µM. P32245. MC4R-expressing cells, MTII-stimulated cAMP, LANCE TR-FRET. 0.48% of 360,000 active;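 active = inhibition above its plate's cutoff, the mean of tested wells on that plate plus 3 SD, cut at about 29% in these data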;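 also: 0% = Melanotan II alone and 100% = Melanotan II plus saturating MCL0020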
Target sequence (P32245 whole entry, looked up): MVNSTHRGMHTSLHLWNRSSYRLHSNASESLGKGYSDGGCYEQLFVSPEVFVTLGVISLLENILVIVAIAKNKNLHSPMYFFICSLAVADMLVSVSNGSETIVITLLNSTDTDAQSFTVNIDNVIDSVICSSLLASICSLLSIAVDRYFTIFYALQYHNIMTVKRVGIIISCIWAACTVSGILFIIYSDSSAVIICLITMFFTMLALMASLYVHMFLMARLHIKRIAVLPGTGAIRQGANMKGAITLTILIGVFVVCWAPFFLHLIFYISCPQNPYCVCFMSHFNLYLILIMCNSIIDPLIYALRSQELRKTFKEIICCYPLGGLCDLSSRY
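System: U2OS-MC4R stable cell line; Technique: Eu-cAMP/anti-cAMP TR-FRET, emission 671 nm; Repeats: single well per compound; Also added: Melanotan II; Dosing: one concentration, 6.5 µM nominal; Schedule: 30-min compound, 1-h challenge, 1-h detection, room temperature.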
ANO1 block – mouse TMEM16A channel inhibition, primary screen | normalized B-score (activity score, 25-100; higher = stronger inhibition) at 10 µM | Q8BHY3 | 1.2% of 310,000 active | HEK293 TMEM16A/YFP iodide influx fluorescence, ionomycin | AID 588511;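 active = ratio plate-corrected score three or more library SD toward inhibition, starting fluorescence score within five deviations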;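 also: score derived from kinetic fluorescence span divided by baseline fluorescence per well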
MC4R ag barr – activates human MC4R beta-arrestin recruitment; U2OS MC4R beta-arrestin complementation, luminescence; percent of melanotan II response, DMSO zero; 0.98% of 360,000 active; activation, % at 8.9 µM; P32245;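 active = activation above a per-plate cutoff, the mean activation of sample wells on that plate plus 3 SD, cut at about 8% in these data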
beta cell repl – induces beta-cell replication in MIN6 cells | MIN6 cells proliferation, ATPlite luminescence, 48 h; cells starved in 0.2% serum; 100% = growth in 10% serum | proliferation, % at 10 µM | 0.29% of 330,000 active | AID 2380;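 active = compounds whose signal lies at least 3.5 SD above the mean of all wells on their plate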;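 also: 0% = DMSO-treated cells in low-serum medium and 100% = 10% serum control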
m5-HT2A agonist – agonists of mouse serotonin 5-HT2A receptor (HTR2A); CHO-K1 mHTR2A beta-arrestin complementation, luminescence; percent of 30 µM serotonin response; P35363; 0.66% of 360,000 active; activation, % at 7.6 µM; AID 624169;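 active = activation above a run cutoff, the mean activation of all tested compounds plus 3 SD, cut at about 14% in these data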;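 also: 0% = plate median of compound wells and 100% = 30 µM serotonin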
Active calls of the source: *. The list is not random: actives were taken first. Their share in the collection is about 3.4%.

`CC(C)(C)c1ccccc1NC(=O)Nc1nc(C(N)c2ccccc2)cs1` (stereo unspecified) gave MC4R antagonist 5, MC4R ag barr 0 and m5-HT2A agonist -5.
COc1cc(/C=N/Nc2cc(C)nc(NS(=O)(=O)c3ccc(C)cc3)n2)ccc1O was read as ANO1 activ inactive, MC4R antagonist 10, MC4R ag barr 1 and m5-HT2A agonist 0.
For COc1cc(/C=C/C(C)=NNc2ccccc2)ccc1O the results were ANO1 activ inactive, MC4R antagonist 3, MC4R ag barr 0 and m5-HT2A agonist 6.
For O=C1/C(=C\c2cccc([N+](=O)[O-])c2O)SC(=S)N1Cc1ccccc1 the results were ANO1 activ inactive, MC4R antagonist 21, ANO1 block 100*, MC4R ag barr -1 and m5-HT2A agonist 4.
`COc1cc2c(cc1OC)CN(C(=O)COc1ccccc1C#N)CC2` gave ANO1 activ inactive, MC4R antagonist 10, ANO1 block inactive, MC4R ag barr -2, beta cell repl -4 and m5-HT2A agonist -8.
Screening CCn1c(=NC(=O)c2cccc(N3C(=O)CCC3=O)c2)sc2c(C)ccc(OC)c21 returned ANO1 activ -8.7*, MC4R antagonist 14, ANO1 block inactive, MC4R ag barr 1, beta cell repl 0 and m5-HT2A agonist -1.
`O=C(CSc1ccc(Cl)cc1)Nc1ccc(C2SCCS2)cc1` gave ANO1 activ inactive, MC4R antagonist 5, ANO1 block inactive, MC4R ag barr 9.6*, beta cell repl -2 and m5-HT2A agonist 0.
Screening Nc1nonc1C(=O)NCCN=Cc1cc(Cc2ccccc2)cc(Br)c1O returned ANO1 activ inactive, MC4R antagonist 5, ANO1 block inactive, MC4R ag barr 9.2*, beta cell repl -6 and m5-HT2A agonist -10.
OC(CNCCC(c1ccccc1)c1ccccc1)COc1ccccc1 (stereo unspecified) was read as ANO1 activ inactive, MC4R antagonist 8, ANO1 block inactive, MC4R ag barr 25*, beta cell repl -6 and m5-HT2A agonist -6.
`COc1ccc(CCC(=O)OCC(=O)NC(=O)c2ccc(Cl)cc2)cc1` gave ANO1 activ inactive, MC4R antagonist 2, MC4R ag barr 7, beta cell repl -2 and m5-HT2A agonist -1.
For C=CCNC(=O)c1c(N)n(-c2ccc3c(c2)OCO3)c2nc3ccccc3nc12 the results were ANO1 activ inactive, MC4R antagonist 3, ANO1 block inactive, MC4R ag barr 8.7*, beta cell repl -2 and m5-HT2A agonist -3.
Screening CCc1nc2c(OCc3ccc(F)cc3)cccn2c1N(C)C(=O)C(C)C returned MC4R antagonist -1, MC4R ag barr 0 and m5-HT2A agonist 4.
COc1ccc(-c2noc(-c3ccccc3-c3ccccc3)n2)cc1 was read as ANO1 activ inactive, MC4R antagonist 1, ANO1 block 25*, MC4R ag barr -1, beta cell repl -2 and m5-HT2A agonist -1.
Cc1ccnc(NS(=O)(=O)c2ccc3ccccc3c2)n1 was read as ANO1 activ inactive, MC4R antagonist 14, ANO1 block inactive, MC4R ag barr 1, beta cell repl -1 and m5-HT2A agonist 1.
`C#CCOCCOCCOCCNc1nc(N2CCN(C(=O)CCCCCCCCCCNC(=O)[C@H](CCCCN)n3cc(C)nn3)CC2)nc(N2CCN(C(=O)CCCCCCCCCCNC(=O)[C@H](CCCN=C(N)N)n3cc(C[C@@H](C)CC)nn3)CC2)n1` gave ANO1 block 100* and beta cell repl -8.
`CC(C)(C)c1ccc(NC(=O)C2=CN3CCS(=O)(=O)N=C3C=C2)cc1` gave ANO1 activ inactive, MC4R antagonist 13, MC4R ag barr 1, beta cell repl 2 and m5-HT2A agonist 0.
`Cc1ccc(-c2nnc(SCCC(=O)N3CCOCC3)o2)cc1` gave ANO1 activ -39*, MC4R antagonist -4, ANO1 block inactive, MC4R ag barr 2, beta cell repl -3 and m5-HT2A agonist 6.
`O=C(C1CCN(S(=O)(=O)c2cccc3nsnc23)CC1)N1CCN(c2ccccc2F)CC1` gave ANO1 activ inactive, MC4R antagonist 3, ANO1 block inactive, MC4R ag barr 2, beta cell repl -2 and m5-HT2A agonist 3.
Screening Cc1ccc(S(=O)(=O)N(C)c2ccc(C(=O)NCc3ccccc3F)cc2)cc1 returned ANO1 activ inactive, MC4R antagonist 4, ANO1 block inactive, MC4R ag barr -1, beta cell repl -4 and m5-HT2A agonist -3.
For COc1ccc(C2NC(c3ccc(OC)cc3OC)C(C)C(=O)C2C)c(OC)c1 (stereo unspecified) the results were ANO1 activ -5.9*, MC4R antagonist 6, ANO1 block inactive, MC4R ag barr -3, beta cell repl -1 and m5-HT2A agonist -4.
Screening COc1ccc(C=O)cc1COc1ccc(Cl)cc1[N+](=O)[O-] returned ANO1 activ inactive, MC4R antagonist -7, ANO1 block inactive, MC4R ag barr 9.9*, beta cell repl -4 and m5-HT2A agonist -2.
CCCCn1c(=O)c2ccccc2c2ccccc2c1=O was read as ANO1 activ inactive, MC4R antagonist 7, ANO1 block inactive, MC4R ag barr 6, beta cell repl -2 and m5-HT2A agonist -2.
CC1(C)CC(=O)C=C(c2n[nH]nc2-c2ccccc2)C1 was read as MC4R antagonist -2, MC4R ag barr 1 and m5-HT2A agonist -4.
Screening COc1ccc(OC)c2cc3ccccc3cc12 returned ANO1 activ -8.3*, MC4R antagonist -7, MC4R ag barr -1 and m5-HT2A agonist 4.
For Cc1ccc(NC(=O)COC(=O)CCc2c(C)nc3nc(N)nn3c2C)cc1C the results were ANO1 activ -23*, MC4R antagonist 3, MC4R ag barr -2, beta cell repl -1 and m5-HT2A agonist -4.
Cc1cc(Cl)ccc1OC(C)C(=O)NCCCCc1ccccc1 (stereo unspecified) was read as ANO1 activ inactive, MC4R antagonist 14, ANO1 block inactive, MC4R ag barr 9.0*, beta cell repl -4 and m5-HT2A agonist -5.

Compound activity: PubChem BioAssay, several laboratories
